Experimental findings from ChEMBL document CHEMBL1123296, “Potential antiatherosclerotic agents. 5. An acyl-CoA:cholesterol O-acyltransferase inhibitor with hypocholesterolemic activity” (J Med Chem, 1986) are described below.

The species named for assay [1] is Rattus norvegicus. The assay is described as follows: Effective concentration required to effect liver cholesterol concentrations in rat. Type of assay: functional. In short, it runs like this: (§1)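 Rats fed diet with 1% cholesterol and 0.5% cholic acid, compound given in the diet at 1, 3 or 10 mg/kg per day. Read-outs were liver cholesterol (mg/g), serum cholesterol and serum triglycerides (mg/dL), each given as mean ± SEM. ED50 was derived from the dose response of liver cholesterol.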

Assay [2] deals with Rattus norvegicus. The assay is described as follows: Compound was evaluated for the effect of serum lipids in cholesterol-fed rats Serum triglyceride at a dose of 10 mg/kg per day. Type of assay: functional. In short, it runs like this:
as §1

In assay [3] the test system is Rattus norvegicus. The assay can be described thus: (§2) Effect of serum lipids in cholesterol-fed rats Serum triglyceride at a dose of 1 mg/kg per day of the compound. Type of assay: functional. In short, it runs like this: as §1
For assay [4], the system named is Rattus norvegicus. The assay can be described thus: Effect of serum lipids in cholesterol-fed rats and Serum cholesterol at a dose of 1 mg/kg per day of the compound. Type of assay: functional. In short, it runs like this: as §1
The species named for assay [5] is Rattus norvegicus. The assay is described as follows: Effect of liver Cholesterol absorption in cholesterol-fed rats. Type of assay: functional. A digest of the protocol: as §1
The species named for assay [6] is Rattus norvegicus. The assay can be described thus: Compound was evaluated for the effect on serum lipids in cholesterol-fed rats. Type of assay: functional. In short, it runs like this: as §1
Assay [7] deals with Rattus norvegicus. Described as §2. Type of assay: functional. A digest of the protocol:
as §1
The source holds these as a separate data set.

Assay [8] addresses T1, Sterol O-acyltransferase 1 (Homo sapiens, UniProt P35610).
T1 sequence (P35610 whole entry): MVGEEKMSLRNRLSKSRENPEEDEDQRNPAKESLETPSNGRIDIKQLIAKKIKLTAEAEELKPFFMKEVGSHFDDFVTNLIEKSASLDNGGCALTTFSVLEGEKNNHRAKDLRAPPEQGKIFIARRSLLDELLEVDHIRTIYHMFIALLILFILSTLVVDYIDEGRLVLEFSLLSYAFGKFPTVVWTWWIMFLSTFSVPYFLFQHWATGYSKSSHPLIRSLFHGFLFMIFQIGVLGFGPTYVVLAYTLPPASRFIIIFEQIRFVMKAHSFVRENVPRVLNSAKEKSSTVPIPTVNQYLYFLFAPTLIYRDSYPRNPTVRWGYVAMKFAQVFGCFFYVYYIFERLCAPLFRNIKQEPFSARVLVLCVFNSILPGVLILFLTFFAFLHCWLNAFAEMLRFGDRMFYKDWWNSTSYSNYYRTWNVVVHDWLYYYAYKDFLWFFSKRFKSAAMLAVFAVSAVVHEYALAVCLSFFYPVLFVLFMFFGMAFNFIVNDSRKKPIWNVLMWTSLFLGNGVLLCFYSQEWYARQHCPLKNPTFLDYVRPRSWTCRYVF
The assay is described as follows: In vitro inhibitory activity against acyl coenzyme A:cholesterol acyltransferase.

“And” between values parts separate entries of the source, which are not always exact repeats. Equal entries are not always repeated.

Regarding `CCCCCCCN(Cc1ccc(CC(C)(C)C)cc1)C(=O)Nc1ccc(F)cc1F` [CL-277082], in assay [1], it took a dose of 5.4 mg/kg to reach the 50% effect level (ED50). Moreover, the figures for the Triglycerides in assay [2], in assay [3] and in assay [7] were 77 mg/dL, 121 mg/dL and 132 mg/dL, respectively. In addition, the Cholesterol in assay [4] is 211 mg/dL and 357 mg/dL; in assay [6], 84 mg/dL. For the same molecule, the Liver cholesterol in assay [5] was 15.6 mg/g.
In assay [8], `CC(=O)[C@H]1CC[C@H]2[C@@H]3CCC4=CC(=O)CC[C@]4(C)[C@H]3CC[C@]12C` [PROGESTERONE] showed an IC50 of 17 µM.
